The species named for one experiment is Homo sapiens. As to the kind of experiment: (§1) Inhibition of TNFalpha activated NF-kappaB dependent transactivation of HIV-1 LTR Luc in 5.1 cells. The experiment is classed as cell-based. The method in brief: (§2)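 A T cell line stably carrying HIV-1 LTR-driven luciferase was preincubated with increasing concentrations for 30 min, then stimulated with TNFα (2 ng/mL) for 6 h. Cells were lysed in Tris-phosphate buffer pH 7.8 with Triton X-100. Luciferase was read and normalized to Bradford protein (RLU/µg) after subtracting lysis-buffer background. Results are fold induction over untreated cells, with at least three repeats.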

The subject of experiment [1] is Human immunodeficiency virus 1. As to the kind of experiment: Inhibition of VSV-pseudotyped HIV1 replication in Jurkat T cells. The experiment is classed as functional, organism-based. The method in brief:
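Jurkat T cells (10^6/mL) pretreated 30 min with increasing concentrations before infection with VSV-pseudotyped pNL4-3.Luc.R-E- virus (Env-, Vpr-; stock made in 293T cells), 200 ng HIV-1 gag p24 per culture. After 24 h the cells were washed twice in PBS and luciferase activity in the lysates was read as % of infected untreated cells. Mean ± SD of three independent experiments.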

In experiment [2] the test system is Monocyte. Put plainly: Inhibition of IL1-beta production in LPS-stimulated human primary monocytes by ELISA. The experiment is classed as functional. The method in brief: (§3)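 Primary monocytes from healthy donors were seeded at (1-2) × 10^6 cells/well at 37 °C/5% CO2. Nonadherent cells were removed and the medium replaced with RPMI-1640 plus 1% human serum. Cells were preincubated with increasing compound concentrations for 30 min, then stimulated with LPS (10 ng/mL) for 24 h. Supernatants were cleared at 10000g for 10 min. Cytokines were measured by ELISA and PGE2 by EIA.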

Experiment [3] concerns Monocyte. Put plainly: Inhibition of TNFalpha production in LPS-stimulated human primary monocytes by ELISA. The experiment is classed as functional. The method in brief: as §3
(In general: An ELISA detects its analyte on a solid surface through an enzyme-linked reagent.)

For experiment [4], the system named is Monocyte. As to the kind of experiment: Inhibition of IL6 production in LPS-stimulated human primary monocytes by ELISA. The experiment is classed as functional. The method in brief:
as §3

In experiment [5] the test system is Monocyte. Put plainly: Inhibition of IL8 production in LPS-stimulated human primary monocytes by ELISA. The experiment is classed as functional.
Experiment [6] relates to Monocyte. Put plainly: Inhibition of PGE2 production in LPS-stimulated human primary monocytes by ELISA. The experiment is classed as functional. The method in brief:
as §3

Experiment [7] in a line: as §1. The experiment is classed as cell-based. As to conditions: Homo sapiens. The method in brief: as §2

A word on the IC50: it is the concentration that gives 50% inhibition.

Active and inactive are the calls of the source. No cut-off for these calls is given here.

Regarding `C=C(CO)[C@@H]1Cc2cc(C(C)=O)ccc2O1`, the outcome in the experiment listed under Homo sapiens was inactive. On to `C=C(CO)[C@H]1Oc2ccc(C(C)=O)cc2[C@H]1OC(C)=O`, for which, in the experiment listed under Homo sapiens, the outcome was inactive. In the case of `C=C(COC(C)=O)[C@@H]1Cc2cc(C(C)=O)ccc2O1`, in the experiment filed under Homo sapiens, the result was inactive. `C=C(COC(C)=O)[C@H]1Oc2ccc(C(C)=O)cc2[C@H]1OC(C)=O`: the result in the experiment listed under Homo sapiens was inactive. Turning to `CCC(C)C(=O)C(C)c1oc(=O)c(C)c(O)c1C` (stereo not drawn), the outcome in the experiment filed under Homo sapiens was inactive. As to `CCc1oc(=O)c(Cc2c(O)c(CC=C(C)C)c(O)c(C(C)=O)c2O)c(O)c1C` [ARZANOL], the Activity entry in experiment [1] is “Dose-dependent effect”. Also, the IC50 in the experiment with Monocyte [2] was 5.6 µM; in the experiment on Monocyte [3], 9.2 µM; with Monocyte [4], 13.3 µM; with Monocyte [5] it was 21.8 µM; in the experiment with Monocyte [6], 18.7 µM; in experiment [7] it was 5 µM.

Regarding `CCc1oc(=O)c(Cc2c(O)c(C)c(CC)oc2=O)c(O)c1C` [HELIPYRONE], the concentration for half-maximal inhibition (IC50) in experiment [7] was determined as 8.7 µM.

Source of the values: ChEMBL document CHEMBL1142109, “Arzanol, an anti-inflammatory and anti-HIV-1 phloroglucinol alpha-Pyrone from Helichrysum italicum ssp. microphyllum” (J Nat Prod, 2007).
